Data as given in ChEMBL document CHEMBL2169868, “Flavone-based novel antidiabetic and antidyslipidemic agents” (J Med Chem, 2012).
The source made the active and inactive calls. The rule behind the calls is not given here.

Experiments:
[1] = tested on: Mus musculus; experiment: Antidiabetic activity in diabetic C57BL/KsJ db/db mouse model assessed as improvement in glucose tolerance in hyperglycemia at 100 mg/kg, po measured 2 hrs post dose; format: functional
[2] = tested on: Mus musculus; experiment: Antidiabetic activity in diabetic C57BL/KsJ db/db mouse model assessed as improvement in glucose tolerance in hyperglycemia at 1 mg/kg, po measured 2 hrs post dose; format: functional
[3] = tested on: Mus musculus; experiment: Antidyslipidemic activity in diabetic C57BL/KsJ db/db mouse model assessed as reduction in plasma cholesterol level at 25 mg/kg, po qd for 10 days; format: functional; set-up: scale not given: the % may be the effect or the level left
How it was run: (§1)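 db/db mice (blood glucose 200−350, TG 170−250, cholesterol 170−250, HDL-C 32−40 mg/dL) dosed orally at 25 mg/kg daily for 10 days; retro-orbital blood taken on day 11 for plasma TG, cholesterol and HDL-C (and HDL-C/CHOL ratio); mean % change versus vehicle control, 5 mice per group; Student t test.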

[4] = Cmax in Sprague-Dawley rat at 2.5 mg/kg, iv by LC-MS/MS method; format: ADME, organism-based; set-up: dose 2.5 mg/kg, route intravenous; settings: in vivo
How it was run: (§2)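 Male Sprague−Dawley rats given a single 2.5 mg/kg iv dose; one formulation was DMF/PG/water (2:4:4), 0.2 μ filtered. Blood drawn from 0.08 to 48 h. Plasma assayed by LC-MS/MS with linear range 0.78−400 ng/mL.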

[5] = tested on: Rattus norvegicus; experiment: AUC in Sprague-Dawley rat at 25 mg/kg, po by LC-MS/MS method; settings: in vivo
[6] = Plasma clearance in Sprague-Dawley rat at 2.5 mg/kg, iv by LC-MS/MS method; format: ADME, organism-based; set-up: dose 2.5 mg/kg, route intravenous; how it was run: as §2
[7] = tested on: Mus musculus; experiment: Antidiabetic activity in diabetic C57BL/KsJ db/db mouse model assessed as reduction in postprandial glucose level in hyperglycemia at 25 mg/kg, po measured 2 hrs post dose; format: functional; set-up: scale not given: the % may be the effect or the level left
How it was run: (§3)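 db/db mice (C57BL/KsJ, 12−18 weeks, 40−50 g; selected by glucose 200−350 mg/dL) dosed orally daily for 10 consecutive days at 1, 3, 10, 25 or 50 mg/kg; postprandial blood glucose profile recorded on day 6 with food access interrupted; mean % change versus vehicle in 5 animals per group; Student t test.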

[8] = tested on: Rattus norvegicus; experiment: AUC in Sprague-Dawley rat at 2.5 mg/kg, iv by LC-MS/MS method; settings: in vivo
[9] = Plasma clearance in Sprague-Dawley rat at 25 mg/kg, po by LC-MS/MS method; format: ADME, organism-based; set-up: dose 25 mg/kg, route oral
How it was run: (§4)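 Male Sprague−Dawley rats given a single 25 mg/kg oral dose (aqueous 0.5% methyl cellulose suspension for one compound). Blood drawn from 0.08 to 48 h. LC-MS/MS, linear range 0.78−400 ng/mL.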

[10] = tested on: Mus musculus; experiment: Antidyslipidemic activity in diabetic C57BL/KsJ db/db mouse model assessed as increase in plasma HDL-C/cholesterol ratio at 25 mg/kg, po qd for 10 days; format: functional; how it was run: as §1
[11] = tested on: Mus musculus; experiment: Antihyperglycemic activity in diabetic C57BL/KsJ db/db mouse model assessed as improvement in glucose tolerance in hyperglycemia at 25 mg/kg, po qd for 10 days; format: functional
How it was run: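 Male/female C57BL/KsJ db/db mice, 12−18 weeks, 40−50 g, selected for glucose 200−350 mg/dL. Oral dosing daily for 10 days. OGTT on day 10 after an overnight fast: compound at −30 min, then 3 g/kg oral glucose at 0 min. Glucose read at 30, 60, 90 and 120 min. AUC taken versus vehicle, 5 mice per group.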

[12] = tested on: Mus musculus; experiment: Antidiabetic activity in diabetic C57BL/KsJ db/db mouse model assessed as reduction in postprandial glucose level in hyperglycemia at 50 mg/kg, po measured 2 hrs post dose; set-up: scale not given: the % may be the effect or the level left
[13] = tested on: Mus musculus; experiment: Antidyslipidemic activity in diabetic C57BL/KsJ db/db mouse model assessed as reduction in plasma triglyceride level at 25 mg/kg, po qd for 10 days; format: functional; set-up: scale not given: the % may be the effect or the level left; how it was run: as §1
[14] = tested on: Rattus norvegicus; experiment: Volume of distribution in Sprague-Dawley rat at 25 mg/kg, po by LC-MS/MS method; format: ADME, organism-based; set-up: dose 25 mg/kg, route oral; settings: in vivo; how it was run: as §4
[15] = tested on: Mus musculus; experiment: Reduction in body weight in diabetic C57BL/KsJ db/db mouse model in hyperglycemia at 25 mg/kg, po qd for 10 days relative to untreated control; format: functional
How it was run: (§5)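 db/db mice (C57BL/KsJ, 12−18 weeks, 40−50 g, glucose 200−350 mg/dL), housed at 23 ± 2.0 °C on a 12 h light cycle. Oral dosing daily for 10 days. Blood glucose checked each morning through day 9. Body weight recorded daily from day 1 to day 10. Mean % change versus vehicle, 5 mice per group; Student t test.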

[16] = Mean residence time in Sprague-Dawley rat at 25 mg/kg, po by LC-MS/MS method; format: ADME, organism-based; set-up: dose 25 mg/kg, route oral; settings: in vivo; how it was run: as §4
[17] = tested on: Mus musculus; experiment: Antihyperglycemic activity in diabetic C57BL/KsJ db/db mouse model assessed as reduction in hyperglycemia at 25 mg/kg, po qd for 10 days; format: functional; set-up: scale not given: the % may be the effect or the level left; how it was run: as §5
[18] = tested on: Mus musculus; experiment: Antidiabetic activity in diabetic C57BL/KsJ db/db mouse model assessed as reduction in postprandial glucose level in hyperglycemia at 10 mg/kg, po measured 2 hrs post dose; format: functional; set-up: scale not given: the % may be the effect or the level left; how it was run: as §3
[19] = tested on: Mus musculus; experiment: Antidiabetic activity in diabetic C57BL/KsJ db/db mouse model assessed as improvement in glucose tolerance in hyperglycemia at 25 mg/kg, po measured 2 hrs post dose; format: functional
[20] = tested on: Mus musculus; experiment: Antihyperglycemic activity in diabetic C57BL/KsJ db/db mouse model assessed as reduction in plasma insulin level in hyperglycemia at 25 mg/kg, po qd for 10 days; format: functional; set-up: scale not given: the % may be the effect or the level left
How it was run: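 db/db mice dosed orally every day for 10 days. On day 11, retro-orbital blood was drawn and plasma insulin measured. Mean % change versus vehicle-treated control, 5 mice per group; Student t test.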

[21] = Elimination half life in Sprague-Dawley rat at 25 mg/kg, po by LC-MS/MS method; format: ADME, organism-based; set-up: dose 25 mg/kg, route oral; settings: in vivo, read-out: beta t1/2 (converted); how it was run: as §4
[22] = tested on: Mus musculus; experiment: Antidiabetic activity in diabetic C57BL/KsJ db/db mouse model assessed as reduction in postprandial glucose level in hyperglycemia at 1 mg/kg, po measured 2 hrs post dose; format: functional; set-up: scale not given: the % may be the effect or the level left; how it was run: as §3
[23] = tested on: Mus musculus; experiment: Antidyslipidemic activity in diabetic C57BL/KsJ db/db mouse model assessed as increase in plasma HDL-cholesterol level at 25 mg/kg, po qd for 10 days; format: functional; how it was run: as §1
[24] = tested on: Mus musculus; experiment: Antidiabetic activity in diabetic C57BL/KsJ db/db mouse model assessed as reduction in postprandial glucose level in hyperglycemia at 3 mg/kg, po measured 2 hrs post dose; format: functional; set-up: scale not given: the % may be the effect or the level left; how it was run: as §3
[25] = Elimination half life in Sprague-Dawley rat at 2.5 mg/kg, iv by LC-MS/MS method; format: ADME, organism-based; set-up: dose 2.5 mg/kg, route intravenous; settings: in vivo, read-out: beta t1/2 (converted); how it was run: as §2
[26] = Tmax in Sprague-Dawley rat at 25 mg/kg, po by LC-MS/MS method; format: ADME, organism-based; set-up: dose 25 mg/kg, route oral; settings: in vivo; how it was run: as §4
[27] = tested on: Mus musculus; experiment: Antidiabetic activity in diabetic C57BL/KsJ db/db mouse model assessed as improvement in glucose tolerance in hyperglycemia at 10 mg/kg, po measured 2 hrs post dose; format: functional
[28] = Cmax in Sprague-Dawley rat at 25 mg/kg, po by LC-MS/MS method; format: ADME, organism-based; set-up: dose 25 mg/kg, route oral; settings: in vivo; how it was run: as §4
[29] = Volume of distribution in Sprague-Dawley rat at 2.5 mg/kg, iv by LC-MS/MS method; format: ADME, organism-based; set-up: dose 2.5 mg/kg, route intravenous; settings: in vivo; how it was run: as §2
[30] = Oral bioavailability in Sprague-Dawley rat at 25 mg/kg by LC-MS/MS method; format: ADME, organism-based; settings: in vivo; how it was run: as §4
[31] = Mean residence time in Sprague-Dawley rat at 2.5 mg/kg, iv by LC-MS/MS method; format: ADME, organism-based; set-up: dose 2.5 mg/kg, route intravenous; settings: in vivo; how it was run: as §2
[32] = tested on: Mus musculus; experiment: Antidiabetic activity in diabetic C57BL/KsJ db/db mouse model assessed as improvement in glucose tolerance in hyperglycemia at 3 mg/kg, po measured 2 hrs post dose; format: functional

CC(C)NC[C@H](O)COc1ccc2c(=O)cc(-c3cc(O)cc(O)c3)oc2c1
Activity [1]: 49.2% | Activity [2]: 12% | Activity [3]: 27% | Cmax [4]: 1810 ng/mL | AUC [5]: 39.5 ng·h/mL | clearance [6]: 55 mL/min/kg | Activity [7]: 31.6% | AUC [8]: 756 ng·h/mL | CL/F [9]: 54.5 mL/min/kg | Percent increase in HDL-C/cholesterol ratio vs vehicle [10]: 68.7 | Activity [11]: 29.7% | Activity [12]: 35.4% | Activity [13]: 21% | Vd [14]: 16.18 L/kg | Activity [15]: inactive | MRT [16]: 5.96 h | Activity [17]: 45.6% | Activity [18]: 31.2% | Activity [19]: 41.1% | Activity [20]: 39.2% | half-life [21]: 3.39 h | Activity [22]: 12.1% | Activity [23]: 23.1% | Activity [24]: 27.1% | half-life [25]: 4.83 h | Tmax [26]: 0.33 h | Activity [27]: 30.7% | Cmax [28]: 21.2 ng/mL | Vd [29]: 16.2 L/kg | bioavailability [30]: 0.52% | MRT [31]: 4.9 h | Activity [32]: 19.7%
